Reference: PMC4110683 (Chemistry and physics of lipids, 2013)
≈ marks a conversion by molar mass, not a printed value. Where two headings read alike, the source gives them in different places.

Tests used:
[1] = tested on: L. donovani promastigotes; conditions: read-out: IC50 L. donovani promastigotes; ref Carballeira et al., 2012; cited from earlier work
M. smegmatis mc^2 155 = conditions: ref Morbidoni et al., 2006; cited from earlier work
housefly = conditions: in words, ref de Renobales et al., 1986; cited from earlier work
[2] = tested on: human SH-SY5Y neuroblastoma cells; experiment: LDH release in SH-SY5Y cells; format: cell-based; conditions: 40 μM, 48h, in words
[3] = tested on: Mycobacterium tuberculosis H37Rv; conditions: ref Morbidoni et al., 2006; cited from earlier work
caspase-3 = experiment: Caspase-3 activation in SH-SY5Y cells; format: cell-based, human; conditions: 40 μM, 48h, in words
P. falciparum K1 = experiment: Toxicity to P. falciparum K1 strain; format: cell-based, Plasmodium falciparum
hTopIB = target: T1, hTopIB (Homo sapiens, UniProt P11387); conditions: read-out: hTopIB EC50; relaxation activity; ref Carballeira et al., 2012; cited from earlier work
T1 sequence (P11387 1-765): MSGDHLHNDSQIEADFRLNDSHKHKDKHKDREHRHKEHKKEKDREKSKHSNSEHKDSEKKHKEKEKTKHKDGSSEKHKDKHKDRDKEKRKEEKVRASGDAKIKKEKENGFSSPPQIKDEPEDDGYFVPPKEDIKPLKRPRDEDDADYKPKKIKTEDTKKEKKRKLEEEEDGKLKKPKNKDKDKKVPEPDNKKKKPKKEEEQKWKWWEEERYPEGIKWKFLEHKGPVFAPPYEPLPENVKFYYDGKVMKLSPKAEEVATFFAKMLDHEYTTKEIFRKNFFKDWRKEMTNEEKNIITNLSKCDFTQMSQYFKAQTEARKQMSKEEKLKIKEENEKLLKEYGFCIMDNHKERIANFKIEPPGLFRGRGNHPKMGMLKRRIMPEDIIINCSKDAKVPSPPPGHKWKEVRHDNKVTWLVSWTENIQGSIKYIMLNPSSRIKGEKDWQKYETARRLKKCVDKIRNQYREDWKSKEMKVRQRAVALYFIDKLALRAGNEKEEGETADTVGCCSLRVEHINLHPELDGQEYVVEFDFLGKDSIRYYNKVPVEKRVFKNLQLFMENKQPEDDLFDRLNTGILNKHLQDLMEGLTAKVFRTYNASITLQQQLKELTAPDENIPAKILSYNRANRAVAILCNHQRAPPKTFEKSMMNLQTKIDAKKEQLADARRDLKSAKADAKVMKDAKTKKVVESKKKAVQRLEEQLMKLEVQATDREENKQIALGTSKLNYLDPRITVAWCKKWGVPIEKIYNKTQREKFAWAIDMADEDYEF

[4] = tested on: InhA, the enoyl-ACP reductase; conditions: in words; ref Morbidoni et al., 2006; cited from earlier work
[5] = tested on: human SH-SY5Y neuroblastoma cell line; experiment: Cytotoxicity to SH-SY5Y neuroblastoma cells; format: cell-based; conditions: 120 h, read-out: IC50 SH-SY5Y neuroblastoma cell line
How it was run: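 Human SH-SY5Y neuroblastoma cells were first differentiated with 15 μM all-trans retinoic acid for 5 d. Test compound was then added to the culture medium, and activity was read by sulforhodamine B (SRB) assay.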

[6] = tested on: mouse leukaemic monocyte macrophage cell line (RAW 264.7); experiment: Cytotoxicity to RAW 264.7 cells; format: cell-based; conditions: RAW264.7, read-out: IC50 RAW 264.7
LdTopIB = conditions: read-out: LdTopIB EC50; relaxation activity; ref Carballeira et al., 2012; cited from earlier work
PfFabZ = target: T2, PfFabZ (Plasmodium falciparum, UniProt Q965D7); experiment: Inhibition of PfFabZ; format: biochemical
T2 sequence (Q965D7 19-230): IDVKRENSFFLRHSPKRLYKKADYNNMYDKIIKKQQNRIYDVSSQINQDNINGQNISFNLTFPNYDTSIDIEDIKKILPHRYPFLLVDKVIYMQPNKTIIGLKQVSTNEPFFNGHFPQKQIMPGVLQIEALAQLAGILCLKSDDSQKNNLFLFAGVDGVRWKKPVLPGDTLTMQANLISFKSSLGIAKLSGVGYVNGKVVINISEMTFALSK

[7] = tested on: human colon adenocarcinoma grade II cell line (HT29); experiment: Cytotoxicity to HT29 cells; format: cell-based; conditions: HT-29, read-out: IC50 HT29
PfFabI = target: T3, PfFabI (Plasmodium falciparum, UniProt Q9BH77); experiment: Inhibition of PfFabI; format: biochemical
T3 sequence (Q9BH77 22-432): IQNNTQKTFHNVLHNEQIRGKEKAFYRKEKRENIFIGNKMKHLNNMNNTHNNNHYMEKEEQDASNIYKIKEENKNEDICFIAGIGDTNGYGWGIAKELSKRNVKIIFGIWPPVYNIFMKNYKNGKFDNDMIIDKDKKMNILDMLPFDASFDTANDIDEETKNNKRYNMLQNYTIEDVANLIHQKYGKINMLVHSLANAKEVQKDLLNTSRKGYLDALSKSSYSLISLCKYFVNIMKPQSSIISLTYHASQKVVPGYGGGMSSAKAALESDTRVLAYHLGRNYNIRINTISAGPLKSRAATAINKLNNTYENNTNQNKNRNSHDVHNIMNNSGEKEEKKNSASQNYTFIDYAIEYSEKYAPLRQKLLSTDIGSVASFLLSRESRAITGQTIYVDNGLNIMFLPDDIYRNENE

PfFabG = PfFabG (Plasmodium falciparum, UniProt Q8I2S7); experiment: biochemical
[8] = tested on: BALB/c murine macrophages; conditions: read-out: Murine macrophages BALB/c IC50; ref Carballeira et al., 2012; cited from earlier work

Structure (SMILES): CCCCCCCCCCCCCCCC#CC(=O)O [2-ODA, 2-octadecynoic acid]
- IC50 [1]: 11 µM
- MIC against M. smegmatis mc^2 155 (M. smegmatis mc^2 155): 4 µM (≈ 1.12 µg/mL)
- In vivo incorporation of [1-14C]acetate into fatty acids and hydrocarbons (housefly): inhibited
- LDH release [2]: significant LDH release
- MIC against Mycobacterium tuberculosis H37Rv [3]: 20 to 25 µM
- Caspase-3 activation (caspase-3): did not produce any significant caspase-3 activation
- IC50 (P. falciparum K1; Plasmodium falciparum, K1, read-out: IC50 P. falciparum K1, Carballeira and Tasdemir, unpublished data): 20 µM
- IC50 (P. falciparum K1; read-out: IC50 P. falciparum K1, Carballeira and Tasdemir, unpublished data): 21.7 µM
- EC50 (hTopIB): 34.8 ± 2.3 µM
- Inhibition of InhA [4]: able to inhibit
- IC50 [5]: 26 ± 2 µM
- IC50 [6]: 45.5 ± 3.4 µM
- EC50 (LdTopIB): 5.3 ± 0.7 µM
- IC50 (PfFabZ): 1 µM
- IC50 [7]: 101.1 ± 0.9 µM
- IC50 (PfFabI): 1.1 µM
- IC50 (PfFabG): 2.9 µM
- IC50 [8]: > 100 µM
